In ChEMBL document CHEMBL4814038, “Discovery of sertraline and its derivatives able to combat drug-resistant gastric cancer cell via inducing apoptosis” (Bioorg Med Chem Lett, 2021):
Activity calls are given as the source filed them. The rule behind the calls is not given here.

Tests used:
SGC-7901 [1] = assay: Antiproliferative activity against cisplatin resistant human SGC-7901 cells assessed as sensitizing activity at 20 uM in presence of cisplatin; format: functional, cell-based
Method in brief: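 Cisplatin-resistant SGC-7901/DDP cells treated with each compound at 20 μM in combination with DDP (15 μM). Sensitizing effect read as inhibition of proliferation.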

SGC-7901 [2] = assay: Antiproliferative activity against cisplatin resistant human SGC-7901 cells assessed as sensitizing activity in presence of cisplatin; format: functional, cell-based
Method in brief: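 Cisplatin-resistant SGC-7901/DDP cells co-treated with DDP (15 μM) and compound over 1.0, 2.0, 4.0, 8.0, 12, 16, 20, 24 μM. IC50 derived from inhibition of proliferation.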

SGC-7901 [3] = assay: Induction of apoptosis in human SGC-7901 cells assessed as upregulation of cleaved caspase 3 expression level by Western blotting analysis; format: functional, cell-based; conditions: dose 3-6 µM
SGC-7901 [4] = assay: Induction of apoptosis in human SGC-7901 cells assessed as viable cells at 8 uM by FITC/PI staining based flow cytometry analysis (reference value: 94.3 %); format: functional; conditions: read-out: Activity
SGC-7901 [5] = assay: Induction of apoptosis in human SGC-7901 cells assessed as early apoptotic cells at 8 uM by FITC/PI staining based flow cytometry analysis (reference value: 3.06 %); format: functional
SGC-7901 [6] = assay: Induction of apoptosis in human SGC-7901 cells assessed as late apoptotic cells at 8 uM by FITC/PI staining based flow cytometry analysis (reference value: 2.56 %); format: functional
SGC-7901 [7] = assay: Induction of apoptosis in human SGC-7901 cells assessed as necrotic cells at 8 uM by FITC/PI staining based flow cytometry analysis (reference value: 0.068 %); format: functional
SGC-7901 [8] = assay: Induction of cell cycle arrest in human SGC-7901 cells assessed as accumulation at G0/G1 phase at 8 to 16 uM by flow cytometry analysis; format: functional, cell-based; conditions: dose 8-16 µM
Method in brief: (§1)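 SGC-7901/DDP cells exposed to DDP (15 μM) with compound at 8 and 16 μM (parent) or 3 and 6 μM (derivatives). Cell-cycle distribution measured by flow cytometry, with G0/G1 fraction scored.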

[9] = Effect on PI3K/AKT/mTOR signaling pathway in human SGC-7901 cells assessed as reduction in phosphorylated PI3K expression at 8 to 16 uM by Western blotting analysis; format: cell-based; conditions: filed as modulator, dose 8-16 µM
Method in brief: (§2)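 SGC-7901/DDP cells given DDP (15 μM) alone or with compound at 8 and 16 μM (parent) or 3 and 6 μM (derivatives). PI3K, Akt, mTOR and their phosphorylated forms detected by Western blotting.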

[10] = Effect on PI3K/AKT/mTOR signaling pathway in human SGC-7901 cells assessed as reduction in phosphorylated PI3K expression at 3 to 6 uM by Western blotting analysis; format: cell-based; conditions: filed as modulator, dose 3-6 µM; method in brief: as §2
[11] = Effect on PI3K/AKT/mTOR signaling pathway in human SGC-7901 cells assessed as reduction in phosphorylated AKT expression at 8 to 16 uM by Western blotting analysis; format: cell-based; conditions: filed as modulator, dose 8-16 µM; method in brief: as §2
[12] = Effect on PI3K/AKT/mTOR signaling pathway in human SGC-7901 cells assessed as reduction in phosphorylated AKT expression at 3 to 6 uM by Western blotting analysis; format: cell-based; conditions: filed as modulator, dose 3-6 µM; method in brief: as §2
[13] = Effect on PI3K/AKT/mTOR signaling pathway in human SGC-7901 cells assessed as reduction in phosphorylated mTOR expression at 8 to 16 uM by Western blotting analysis; format: cell-based; conditions: filed as modulator, dose 8-16 µM; method in brief: as §2
[14] = Effect on PI3K/AKT/mTOR signaling pathway in human SGC-7901 cells assessed as reduction in phosphorylated mTOR expression at 3 to 6 uM by Western blotting analysis; format: cell-based; conditions: filed as modulator, dose 3-6 µM; method in brief: as §2
[15] = Effect on PI3K/AKT/mTOR signaling pathway in human SGC-7901 cells assessed as change in total PI3K expression at 8 to 16 uM by Western blotting analysis; format: cell-based; conditions: dose 8-16 µM; method in brief: as §2
[16] = Effect on PI3K/AKT/mTOR signaling pathway in human SGC-7901 cells assessed as change in total AKT expression at 8 to 16 uM by Western blotting analysis; format: cell-based; conditions: dose 8-16 µM; method in brief: as §2
[17] = Effect on PI3K/AKT/mTOR signaling pathway in human SGC-7901 cells assessed as change in total mTOR expression at 8 to 16 uM by Western blotting analysis; format: cell-based; conditions: dose 8-16 µM; method in brief: as §2
SGC-7901 [18] = assay: Induction of apoptosis in human SGC-7901 cells assessed as viable cells at 3 uM by FITC/PI staining based flow cytometry analysis (reference value: 94.3 %); format: functional; conditions: read-out: Activity
SGC-7901 [19] = assay: Induction of apoptosis in human SGC-7901 cells assessed as early apoptotic cells at 3 uM by FITC/PI staining based flow cytometry analysis (reference value: 3.06 %); format: functional
SGC-7901 [20] = assay: Induction of apoptosis in human SGC-7901 cells assessed as late apoptotic cells at 3 uM by FITC/PI staining based flow cytometry analysis (reference value: 2.56 %); format: functional
SGC-7901 [21] = assay: Induction of apoptosis in human SGC-7901 cells assessed as necrotic cells at 3 uM by FITC/PI staining based flow cytometry analysis (reference value: 0.068 %); format: functional
SGC-7901 [22] = assay: Induction of cell cycle arrest in human SGC-7901 cells assessed as accumulation at G0/G1 phase at 3 to 6 uM by flow cytometry analysis; format: functional, cell-based; conditions: dose 3-6 µM; method in brief: as §1
[23] = Effect on PI3K/AKT/mTOR signaling pathway in human SGC-7901 cells assessed as change in total AKT expression at 3 to 6 uM by Western blotting analysis; format: cell-based; conditions: dose 3-6 µM; method in brief: as §2
[24] = Effect on PI3K/AKT/mTOR signaling pathway in human SGC-7901 cells assessed as change in total mTOR expression at 3 to 6 uM by Western blotting analysis; format: cell-based; conditions: dose 3-6 µM; method in brief: as §2
[25] = Effect on PI3K/AKT/mTOR signaling pathway in human SGC-7901 cells assessed as change in total PI3K expression at 3 to 6 uM by Western blotting analysis; format: cell-based; conditions: dose 3-6 µM; method in brief: as §2

Which Activity (SGC-7901 [1]) does the source give for Clc1ccc([C@@H]2CC[C@@H](NCc3ccc4c(c3)OCO4)c3ccccc32)cc1Cl here?
The Activity was “inactive”.

With Clc1ccc([C@@H]2CC[C@@H](NCc3cccc4ccccc34)c3ccccc32)cc1Cl (relative stereo) as the compound, how does the Activity (SGC-7901 [1]) read?
Its Activity is “inactive”.

Which Activity (SGC-7901 [1]) does the source give for N[C@H]1CC[C@H](c2ccc(Cl)c(Cl)c2)c2ccccc21 (relative stereo) here?
Its Activity is “inactive”.

Which Activity (SGC-7901 [1]) does the source give for COc1ccc(CN[C@@H]2CC[C@@H](c3ccc(Cl)c(Cl)c3)c3ccccc32)cc1 (relative stereo) here?
The Activity was “Active”.

For NCCN[C@@H]1CC[C@H](c2ccc(Cl)c(Cl)c2)c2ccccc21 (relative stereo), which Activity (SGC-7901 [1]) is on record?
Its Activity is “Active”.

And the IC50 (SGC-7901 [2])?
The IC50 was 10.7 µM.

For NCCN[C@@H]1CC[C@@H](c2ccc(Cl)c(Cl)c2)c2ccccc21 (relative stereo), which Activity (SGC-7901 [1]) is on record?
The Activity was “Active”.

And the IC50 (SGC-7901 [2])?
The IC50 was 11 µM.

Which results are given for CN[C@H]1CC[C@@H](c2ccc(Cl)c(Cl)c2)c2ccccc21 [SERTRALINE]?
Activity (SGC-7901 [3]): Dose-Dependent Effect; IC50 (SGC-7901 [2]): 18.7 µM; viability at 8 µM (SGC-7901 [4]): 55.2%; Activity (SGC-7901 [5]): 4.21%; Activity (SGC-7901 [6]): 20.9%; Activity (SGC-7901 [7]): 19.7%; Activity (SGC-7901 [8]): Active; Activity [9]: Active; Activity [10]: Active; Activity [11]: Active; Activity [12]: Active; Activity [13]: Active; Activity [14]: Active; Activity [15]: inactive; Activity [16]: inactive; Activity [17]: inactive

For CC(C)(C)OC(=O)N1CCN(CCN[C@@H]2CC[C@@H](c3ccc(Cl)c(Cl)c3)c3ccccc32)CC1 (relative stereo), which IC50 (SGC-7901 [2]) is on record?
The IC50 was 17.1 µM.

For Clc1ccc([C@H]2CC[C@H](NCCN3CCNCC3)c3ccccc32)cc1Cl (relative stereo), which Activity (SGC-7901 [3]) is on record?
The Activity was “Dose-Dependent Effect”.

What about the Activity (SGC-7901 [1]) of the same compound?
Its Activity is “Active”.

And the IC50 (SGC-7901 [2])?
The IC50 was 5.2 µM.

What about the viability at 3 µM (SGC-7901 [18]) of the same compound?
The viability at 3 µM was 34.5%.

And the Activity (SGC-7901 [19])?
The Activity was 4.06%.

What about the Activity (SGC-7901 [20]) of the same compound?
The Activity was 41%.

What about the Activity (SGC-7901 [21]) of the same compound?
Its Activity is 20.3%.

And the Activity (SGC-7901 [22])?
The Activity was “Active”.

What about the Activity [10] of the same compound?
Its Activity is “Active”.

And the Activity [12]?
The Activity was “Active”.

And the Activity [14]?
Its Activity is “Active”.

And the Activity [23]?
Its Activity is “inactive”.

And the Activity [24]?
Its Activity is “inactive”.

With NCCCCN[C@@H]1CC[C@H](c2ccc(Cl)c(Cl)c2)c2ccccc21 (relative stereo) as the compound, how does the Activity (SGC-7901 [1]) read?
The Activity was “Active”.

What about the IC50 (SGC-7901 [2]) of the same compound?
Its IC50 is 6.3 µM.

With O=C(CCCCl)N[C@H]1CC[C@H](c2ccc(Cl)c(Cl)c2)c2ccccc21 as the compound, how does the Activity (SGC-7901 [1]) read?
The Activity was “inactive”.

For N[C@@H]1CC[C@H](c2ccc(Cl)c(Cl)c2)c2ccccc21 (relative stereo), which Activity (SGC-7901 [1]) is on record?
The Activity was “inactive”.

With NCCCCCCN[C@@H]1CC[C@H](c2ccc(Cl)c(Cl)c2)c2ccccc21 (relative stereo) as the compound, how does the Activity (SGC-7901 [1]) read?
The Activity was “Active”.

And the IC50 (SGC-7901 [2])?
The IC50 was 18.9 µM.

With CC(=O)N[C@H]1CC[C@H](c2ccc(Cl)c(Cl)c2)c2ccccc21 (relative stereo) as the compound, how does the Activity (SGC-7901 [1]) read?
The Activity was “inactive”.

With Clc1ccc(CN[C@@H]2CC[C@@H](c3ccc(Cl)c(Cl)c3)c3ccccc32)cc1Cl (relative stereo) as the compound, how does the Activity (SGC-7901 [1]) read?
The Activity was “inactive”.

With Cc1ccc(CN[C@@H]2CC[C@@H](c3ccc(Cl)c(Cl)c3)c3ccccc32)cc1 (relative stereo) as the compound, how does the Activity (SGC-7901 [1]) read?
The Activity was “inactive”.

With NCCCCCCN[C@@H]1CC[C@@H](c2ccc(Cl)c(Cl)c2)c2ccccc21 (relative stereo) as the compound, how does the Activity (SGC-7901 [1]) read?
Its Activity is “Active”.

What about the IC50 (SGC-7901 [2]) of the same compound?
The IC50 was 11.1 µM.

Which Activity (SGC-7901 [1]) does the source give for Clc1ccc([C@@H]2CC[C@@H](NCc3ccccc3)c3ccccc32)cc1Cl (relative stereo) here?
The Activity was “Active”.

For CCCCN[C@@H]1CC[C@@H](c2ccc(Cl)c(Cl)c2)c2ccccc21 (relative stereo), which Activity (SGC-7901 [1]) is on record?
The Activity was “Active”.

With FC(F)(F)c1cccc(CN[C@@H]2CC[C@@H](c3ccc(Cl)c(Cl)c3)c3ccccc32)c1 (relative stereo) as the compound, how does the Activity (SGC-7901 [1]) read?
Its Activity is “inactive”.

Which Activity (SGC-7901 [3]) does the source give for NCCCCN[C@@H]1CC[C@@H](c2ccc(Cl)c(Cl)c2)c2ccccc21 (relative stereo) here?
Its Activity is “Dose-Dependent Effect”.

What about the Activity (SGC-7901 [1]) of the same compound?
The Activity was “Active”.

And the IC50 (SGC-7901 [2])?
The IC50 was 6.28 µM.

What about the viability at 3 µM (SGC-7901 [18]) of the same compound?
Its viability at 3 µM is 30.7%.

And the Activity (SGC-7901 [19])?
Its Activity is 2.67%.

And the Activity (SGC-7901 [20])?
The Activity was 44.6%.

What about the Activity (SGC-7901 [21]) of the same compound?
Its Activity is 14.1%.

And the Activity (SGC-7901 [22])?
The Activity was “Active”.

What about the Activity [10] of the same compound?
Its Activity is “Active”.

And the Activity [12]?
Its Activity is “Active”.

What about the Activity [14] of the same compound?
The Activity was “Active”.

And the Activity [25]?
The Activity was “inactive”.

And the Activity [24]?
The Activity was “inactive”.

For COc1cccc(CN[C@@H]2CC[C@@H](c3ccc(Cl)c(Cl)c3)c3ccccc32)c1 (relative stereo), which Activity (SGC-7901 [1]) is on record?
The Activity was “inactive”.

With COc1ccc(CN[C@@H]2CC[C@@H](c3ccc(Cl)c(Cl)c3)c3ccccc32)cc1OC (relative stereo) as the compound, how does the Activity (SGC-7901 [1]) read?
Its Activity is “inactive”.
